In ChEMBL document CHEMBL4330172, “Astratides: Insulin-Modulating, Insecticidal, and Antifungal Cysteine-Rich Peptides from Astragalus membranaceus” (J Nat Prod, 2019):
Activity calls are given as the source filed them. The calls are words filed in the database; no cut-off is given here. Where a SMILES comes first, the peptide text is derived from it.

Key:
Beta-TC6 [1] = test: Decrease in insulin secretion in mouse BetaTC6 cells at 1 to 100 uM after 24 hrs by ELISA; type: functional, cell-based
In short: (§1)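 Beta-TC-6 cells grown in high-glucose DMEM with 15% FBS at 37 °C, 5% CO2. Seeded 24 h, then treated 24 h with peptide (0.01, 0.1, 1, 10, 100 μM). Positive control 10 μM GW9508, negative control 0.1% DMSO. Secreted insulin measured by mouse insulin ELISA, reported in μIU/mL.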

[2] = Stability in pH 2 HCl at 200 uM for 2 hrs by RP-HPLC analysis; type: physicochemical; conditions: read-out: Stability
In short: (§2)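 Peptide at 200 μM held in a 100 °C water bath or in HCl (pH 2) for 2 h. Sampled at 0, 30, 60, 90 and 120 min, quenched on ice (heat) or with NaOH (acid). Remaining peptide measured by RP-HPLC, in triplicate.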

Sf9 [3] = test: Cytotoxicity against Spodoptera frugiperda Sf9 cells assessed as induction of membrane integrity loss at 5 uM after 15 hrs by PKH26-labeling based phase contrast microscopic analysis; type: functional, cell-based
In short: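 Sf9 cells grown at 26 °C in Sf-900 III SFM with 2% FBS. Incubated with 5 μM peptide at 26 °C for 15 h. Live-cell bright-field imaging at 0, 1, 4, 8 and 15 h to follow cell shape and membrane integrity.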

Beta-TC6 [4] = test: Decrease in insulin secretion in mouse BetaTC6 cells assessed as insulin level at 1 to 100 uM after 24 hrs by ELISA (reference value: 1225.2 uIU/ml); type: functional
In short: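 Beta-TC-6 cells grown in high-glucose DMEM with 15% FBS. Seeded at 5000 cells/mL for 24 h, then treated 24 h with peptide at 0.01, 0.1, 1, 10 or 100 μM. Controls were 10 μM GW9508 (positive) and 0.1% DMSO (negative). Secreted insulin measured by mouse insulin ELISA.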

[5] = Stability in human serum after 36 hrs by RP-HPLC analysis; type: ADME, cell-free; conditions: read-out: Stability
In short: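 Peptide (0.2 mg) incubated with 25% human male AB serum in phenol red-free DMEM at 37 °C. Aliquots taken at 0, 12, 24 and 48 h, quenched with 95% EtOH, held 15 min at 4 °C and centrifuged. Intact peptide quantified by RP-HPLC, in triplicate.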

CHO-K1 = test: Cytotoxicity against CHOK1 cells up to 200 uM after 24 hrs by MTT assay; type: cell-based, Cricetulus griseus; conditions: chinese hamster, cho-k1, 24 h
In short: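 CHO-K1 cells grown at 37 °C, 5% CO2 in DMEM with 10% FBS, exposed 24 h to peptide at 0.01–200 μM. Negative control 0.1% DMSO, positive control 10% Triton X-100. Viability read by MTT (0.5 mg/mL, 4 h), then DMSO solubilisation 1 h, absorbance at 550 nm.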

Sf9 [6] = test: Cytotoxicity against Spodoptera frugiperda Sf9 cells assessed as induction of membrane integrity loss at 10 uM after 24 hrs using Alex488-labeled test compound by PKH26/Hoechst staining based confocal microscopic analysis
pepsin = test: Stability in pH 2 HCl assessed as pepsin (unknown origin)-mediated compound hydrolysis by measuring parent compound remaining at 200 uM up to 6 hrs by RP-HPLC analysis; type: ADME; conditions: human, pepsin in pH 2 HCl, read-out: Stability
In short: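 Peptide at 200 μM incubated at 37 °C for 6 h with 4 mg/mL pepsin in HCl (pH 2), or with 20 U/mL aminopeptidase I in 20 mM tricine/0.05% BSA (pH 8.0). Sampled at 0, 2, 4 and 6 h, quenched with NaOH or HCl. Remaining peptide measured by RP-HPLC, in triplicate.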

[7] = (§3) Cytotoxicity against Spodoptera frugiperda Sf9 cells assessed as mortality after 24 hrs by MTT assay; type: functional; conditions: Sf9, 24 h, read-out: LD50 (the source's name)
In short: (§4)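 Sf9 cells seeded at 1 × 10^5 cells/mL for 24 h, then exposed 24 h to peptide at 0.01–200 μM (10 levels). 0.1% DMSO served as negative control, 10% Triton X-100 as positive control. Viability by MTT (0.5 mg/mL, 4 h at 26 °C), DMSO solubilisation, absorbance 550 nm. LD50 taken from the dose–mortality curve.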

Sf9 [8] = test: as §3; type: functional; in short: as §4
Beta-TC6 [9] = test: Decrease in insulin secretion in mouse BetaTC6 cells up to 1 uM after 24 hrs by ELISA; type: functional, cell-based; in short: as §1
[10] = Stability in water at 200 uM at 100 degC for 2 hrs by RP-HPLC analysis; type: physicochemical; conditions: read-out: Stability; in short: as §2
aminopeptidase = aminopeptidase (Homo sapiens, UniProt O43895+P15144+P28838+P50579+P53582+P55786+Q07075+Q6P179+Q6Q4G3+Q6UB28+Q8N6M6+Q8NDH3+Q9H4A4+Q9HAU8+Q9NQH7+Q9NQW7+Q9NZ08+Q9UIQ6+Q9ULA0); test: Stability in pH 8.0 20 mM tricine with 0.05% BSA assessed as aminopeptidase (unknown origin)-mediated compound hydrolysis by measuring parent compound remaining at 200 uM up to 6 hrs by RP-HPLC analysis; conditions: aminopeptidase in pH 8.0 20 mM tricine with 0.05% BSA

Q: Which results are given for `CC[C@H](C)[C@H](NC(=O)[C@H](CS)NC(=O)[C@H](Cc1ccccc1)NC(=O)CNC(=O)[C@@H](NC(=O)[C@@H](NC(=O)[C@H](CC(C)C)NC(=O)CNC(=O)[C@@H](NC(=O)[C@@H]1CCCN1C(=O)[C@@H](NC(=O)[C@H](CS)NC(=O)[C@H](CCCNC(=N)N)NC(=O)[C@H](CS)NC(=O)[C@H](CC(=O)O)NC(=O)[C@H](CCCNC(=N)N)NC(=O)[C@H](CO)NC(=O)CNC(=O)[C@H](CS)NC(=O)[C@@H]1CCCN1C(=O)[C@@H]1CCCN1C(=O)[C@@H](NC(=O)[C@H](CCC(=O)O)NC(=O)[C@H](Cc1ccccc1)NC(=O)[C@@H]1CCCN1C(=O)[C@H](CO)NC(=O)[C@H](CS)NC(=O)[C@H](C)NC(=O)CNC(=O)[C@H](CO)NC(=O)[C@H](CS)NC(=O)[C@H](CC(=O)O)NC(=O)[C@@H](N)C(C)C)C(C)C)[C@@H](C)CC)[C@@H](C)CC)C(C)C)C(C)C)C(=O)N[C@@H](Cc1ccc(O)cc1)C(=O)N1CCC[C@H]1C(=O)N[C@H](C(=O)NCC(=O)O)[C@@H](C)O` (H-VDCSGACSPFEVPPCGSRDCRCIPIGLVVGFCIYPTG-OH)?
A: Activity (Beta-TC6 [1]): Dose-dependent effect; remaining at 2 h, 200 µM [2]: 92%; Activity (Sf9 [3]): Active; Activity (Beta-TC6 [4]): 811.14 uIU/ml; remaining at 36 h [5]: > 90%; Activity (CHO-K1): Non-Toxic; Activity (Sf9 [6]): Active; remaining at 6 h, 200 µM (pepsin): > 88%; LC50 [7]: 5.9 µM; Activity (Sf9 [8]): Dose-dependent effect; Activity (Beta-TC6 [9]): inactive; remaining at 2 h, 200 µM [10]: 82%; remaining at 6 h, 200 µM (aminopeptidase): > 88%
